The record followed here is ChEMBL document CHEMBL1122902, “Synthesis of the antileukemic agents 5,10-dideazaaminopterin and 5,10-dideaza-5,6,7,8-tetrahydroaminopterin” (J Med Chem, 1985).

For assay [1], the target named is T1, Folylpolyglutamate synthase, mitochondrial (Mus musculus) (UniProt P48760).
T1 sequence (whole entry): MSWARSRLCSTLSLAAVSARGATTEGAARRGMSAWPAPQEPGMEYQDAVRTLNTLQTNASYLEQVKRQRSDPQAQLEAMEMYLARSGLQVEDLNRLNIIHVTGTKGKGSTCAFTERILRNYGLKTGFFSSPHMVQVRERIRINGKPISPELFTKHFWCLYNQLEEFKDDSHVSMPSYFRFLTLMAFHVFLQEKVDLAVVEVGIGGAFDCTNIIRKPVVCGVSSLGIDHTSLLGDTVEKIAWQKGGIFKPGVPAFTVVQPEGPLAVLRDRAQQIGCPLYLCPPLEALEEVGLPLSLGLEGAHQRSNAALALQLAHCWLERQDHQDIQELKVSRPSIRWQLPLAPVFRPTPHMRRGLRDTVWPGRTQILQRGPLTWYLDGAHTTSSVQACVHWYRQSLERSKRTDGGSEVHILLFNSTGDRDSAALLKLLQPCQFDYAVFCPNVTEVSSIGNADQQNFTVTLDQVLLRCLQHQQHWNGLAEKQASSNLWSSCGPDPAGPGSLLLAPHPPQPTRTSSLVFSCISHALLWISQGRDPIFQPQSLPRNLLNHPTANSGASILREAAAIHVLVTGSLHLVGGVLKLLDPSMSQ
Put plainly: Activity (relative Km ) was evaluated in vitro by purified mouse liver folate polyglutamate synthetase (FPGS). The procedure, abridged: (§1)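 Full saturation curves used duplicate assays at each of six concentrations, usually spanning 0.2–3 apparent Km. Kinetic values were derived by the Cleland method. Each value is expressed as a proportion of the PteGlu value from saturation curves run in the same experiment.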

Assay [2] has as its target T1, Folylpolyglutamate synthase, mitochondrial (Mus musculus). Description: Activity (relative Vmax) was evaluated in vitro by purified mouse liver folate polyglutamate synthetase (FPGS). The method, boiled down:
as §1

Assay [3] has as its system L1210. Description: (§2) Inhibitory concentration against the growth of L1210 murine leukemia cells in tissue culture. The format is functional, cell-based. Conditions: Mus musculus.
The target of assay [4] is T2, Thymidylate synthase (Lactobacillus casei, UniProt P00469).
T2 sequence (P00469 whole entry): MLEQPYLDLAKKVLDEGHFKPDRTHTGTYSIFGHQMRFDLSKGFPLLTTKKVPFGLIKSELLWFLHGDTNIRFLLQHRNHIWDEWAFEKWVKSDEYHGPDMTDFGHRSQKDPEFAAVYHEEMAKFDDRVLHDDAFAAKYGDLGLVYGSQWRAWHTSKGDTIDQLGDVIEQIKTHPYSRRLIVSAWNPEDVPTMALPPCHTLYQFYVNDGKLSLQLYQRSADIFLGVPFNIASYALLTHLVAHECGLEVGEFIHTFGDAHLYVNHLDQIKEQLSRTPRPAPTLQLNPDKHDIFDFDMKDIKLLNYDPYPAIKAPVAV
Put plainly: In vitro inhibitory concentration against Lactobacillus casei thymidylate synthetase. Set-up: species or system Lacticaseibacillus casei.

The species entered for assay [5] is Mus musculus. Described as §2. It counts as functional, cell-based.
Assay [6] deals with Mus musculus. Put plainly: In vivo activity (survivors) at optimal dose of 4 mg/kg, by intraperitoneal administration in BDF1 mice against L1210 leukemia cells; […] given as 0/10. The format is functional.
For assay [7], the system named is L1210. The description is as §2. The note with it: Mus musculus.
Assay [8] concerns L1210. Put plainly: (§3) In vivo activity(%ILS) at optimal dose of 4 mg/kg, by intraperitoneal administration in BDF1 mice against L1210 leukemia cells. Conditions: Mus musculus, L1210, ip. It counts as functional.
The test system of assay [9] is Mus musculus. Description: In vivo activity (survivors) at optimal dose of 1 mg/kg, by intraperitoneal administration in BDF1 mice against L1210 leukemia cells; […] given as 5/22. It counts as functional.
Assay [10] deals with Mus musculus. Put plainly: In vivo activity(%ILS) at optimal dose of 1 mg/kg, by intraperitoneal administration in BDF1 mice against L1210 leukemia cells. The format is functional. Conditions: L1210, ip.
Assay [11] deals with T1, Folylpolyglutamate synthase, mitochondrial (Mus musculus). Put plainly: Activity (relative Km) was evaluated in vitro by purified mouse liver folate polyglutamate synthetase (FPGS). The method, boiled down:
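Partially purified mouse liver FPGS incubated with each substrate for 1 h at 37 °C. Full saturation curves were run in duplicate at six concentrations, usually 0.2–3 apparent Km, and products were isolated. Kinetic constants came from Cleland analysis. Km is expressed relative to PteGlu, taken from saturation curves run in the same experiment.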

The test system of assay [12] is Mus musculus. The assay is described as §3. Conditions: L1210, ip. It counts as functional.
For assay [13], the system named is Mus musculus. Description: In vivo activity (survivors) at optimal dose of 4mg/kg, by intraperitoneal administration in BDF1 mice against L1210 leukemia cells; […] given as 4/21. The format is functional.

As for `Nc1nc(=O)c2nc(CNc3ccc(C(=O)N[C@@H](CCC(=O)O)C(=O)O)cc3)cnc2[nH]1`, the Km app in assay [1] worked out at 1 rel. The Relative Vmax in assay [2] stood at 1.
`Nc1nc(N)c2nc(CNc3ccc(C(=O)N[C@@H](CCC(=O)O)C(=O)O)cc3)cnc2n1` [AMINOPTERIN] yielded a Relative Km in assay [1] of 0.21. Moreover, the Relative Vmax in assay [2] stood at 1.5. This compound also yielded an IC50 in assay [3] of 0.0021 µM.
With `Nc1nc(O)c2c(n1)NCC(CCc1ccc(C(=O)NC(CCC(=O)O)C(=O)O)cc1)C2` (stereo not given), the Relative Km in assay [1] was 0.05. Moreover, the Relative Vmax in assay [2] came to 1.24. In addition, the IC50 in assay [4] is more than 1000 µM; in assay [5], 0.059 µM.
`CN(Cc1cnc2nc(N)nc(N)c2n1)c1ccc(C(=O)N[C@@H](CCC(=O)O)C(=O)O)cc1` [METHOTREXATE]: the Survivors in [6] amounted to 0. Moreover, in assay [7], half-maximal inhibition (IC50) required 0.01 µM. In assay [8], this compound displayed an ILS at 4 mg/kg of 85%.
The compound `Nc1nc(N)c2c(n1)NCC(CCc1ccc(C(=O)NC(CCC(=O)O)C(=O)O)cc1)C2` (stereo not given) returned a Survivors in assay [9] of 5. For the same compound, the ILS at 1 mg/kg in assay [10] was 111%. The compound also gave a Relative Km in assay [1] of 0.23. The compound also displayed a Relative Vmax in assay [2] of 1.61. Besides, the IC50 is 920 µM in [4] and 0.0033 µM in assay [3].
In turn, `Nc1nc(O)c2c(n1)NCC(CNc1ccc(C(=O)N[C@@H](CCC(=O)O)C(=O)O)cc1)N2` (stereo not given in full) had a Relative Km in assay [1] of 0.051. This compound also had a Relative Vmax in assay [2] of 1.31.
On to `Nc1nc(O)c2cc(CCc3ccc(C(=O)N[C@@H](CCC(=O)O)C(=O)O)cc3)cnc2n1`, for which the Relative Km in assay [1] was determined as 0.68. In [2], this compound returned a Relative Vmax of 0.9. The same compound showed an IC50 in assay [5] of more than 100 µM.
Compound `Nc1nc(N)c2cc(CCc3ccc(C(=O)NC(CCC(=O)O)C(=O)O)cc3)cnc2n1` (stereo not given) came in with a Relative Km in assay [11] of 0.86. Moreover, in assay [2], the Relative Vmax stood at 0.35. Also, the IC50 turned out to be 92 µM in assay [4] and 0.017 µM in [3]. For the same compound, in assay [12], the ILS at 4 mg/kg came to 130%. In assay [13], this compound yielded a Survivors of 4.
In assay [4], `Nc1nc2ncc(CCc3ccc(C(=O)N[C@@H](CCC(=O)O)C(=O)O)cc3)cc2c(=O)[nH]1` yielded an IC50 of 77 µM.

By IC50 is commonly meant the midpoint of a concentration-inhibition curve. A higher IC50 goes with weaker potency. As usually defined, the ILS is the gain in survival time of treated over control animals, in per cent.
